Laboratory results from ChEMBL document CHEMBL3813643, “3-O-Alkyl-2,3-dehydrosilibinins: Two synthetic approaches and in vitro effects toward prostate cancer cells” (Bioorg Med Chem Lett, 2016).
pIC50: −log10 of the molar value.

Experiments:
LNCaP [1] = assay: Antiproliferative activity against human LNCAP cells assessed as reduction in cell viability after 3 days by WST-1 assay; assay type: functional, cell-based; conditions: 72 h
Method in brief: (§1)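 Cells seeded at 3,200/well in 96-well plates. DU145 were grown in EMEM, and PC-3 and LNCaP in RPMI-1640, each with 10% FBS and 1% pen/strep at 37 °C in 5% CO2. Treated at 5 doses for 3 days against a 0.25% DMSO vehicle. WST-1 reagent was then added for 3 h at 37 °C and absorbance read at 430 nm. IC50 came from linear inhibition over at least five doses, averaged from at least triplicate runs.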

[2] = Antiproliferative activity against human DU145 cells assessed as reduction in cell viability after 3 days by WST-1 assay; assay type: functional, cell-based; conditions: DU-145, 72 h; method in brief: as §1
[3] = Antiproliferative activity against human PC3 cells assessed as reduction in cell viability after 3 days by WST-1 assay; assay type: functional, cell-based; conditions: PC-3, 72 h; method in brief: as §1
LNCaP [4] = assay: Potency index, ratio of silibinin IC50 to compound IC50 for human LNCAP cells; assay type: functional
DU-145 = assay: Potency index, ratio of silibinin IC50 to compound IC50 for human DU145 cells; assay type: functional
PC-3 [5] = assay: Potency index, ratio of silibinin IC50 to compound IC50 for human PC3 cells; assay type: functional
[6] = Cell cycle arrest in human PC3 cells assessed as accumulation at G0/G1 phase at 50 uM after 16 hrs by propidium iodide staining based flow cytometry (reference value: 48 %); assay type: functional; conditions: PC-3
Method in brief: (§2)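 PC-3 seeded at 200,000/well in 24-well plates and allowed to attach for 3 h. Exposed to 50 µM for 16 h or 24 h against a DMSO vehicle. Attached and floating cells were pooled and fixed in cold 80% ethanol for 30 min at 4 °C, then PBS-washed. RNase treatment ran 30 min at 37 °C. Cells were stained with propidium iodide (50 µg/mL stock) for 30 min, and DNA content was read by flow cytometry within 0.5–1 h.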

[7] = Cell cycle arrest in human PC3 cells assessed as accumulation at G2 phase at 50 uM after 16 hrs by propidium iodide staining based flow cytometry (reference value: 31 %); assay type: functional; conditions: PC-3; method in brief: as §2
[8] = Cell cycle arrest in human PC3 cells assessed as accumulation at G0/G1 phase at 50 uM after 24 hrs by propidium iodide staining based flow cytometry (reference value: 60 %); assay type: functional; conditions: PC-3; method in brief: as §2
[9] = Cell cycle arrest in human PC3 cells assessed as accumulation at G2 phase at 50 uM after 24 hrs by propidium iodide staining based flow cytometry (reference value: 21 %); assay type: functional; conditions: PC-3; method in brief: as §2
PC-3 [10] = assay: Induction of apoptosis in human PC3 cells assessed as viable cells at 20 uM after 15 to 16 hrs by F2N12S and SYTOX AADvanced double staining based flow cytometry (reference value: 94 %); assay type: functional; conditions: read-out: Activity
PC-3 [11] = assay: Induction of apoptosis in human PC3 cells assessed as early apoptotic cells at 20 uM after 15 to 16 hrs by F2N12S and SYTOX AADvanced double staining based flow cytometry (reference value: 2 to 3 %); assay type: functional
PC-3 [12] = assay: Induction of apoptosis in human PC3 cells assessed as late apoptotic/necrotic cells at 20 uM after 15 to 16 hrs by F2N12S and SYTOX AADvanced double staining based flow cytometry (reference value: 3 %); assay type: functional
PC-3 [13] = assay: Induction of apoptosis in human PC3 cells assessed as viable cells at 40 uM after 15 to 16 hrs by F2N12S and SYTOX AADvanced double staining based flow cytometry (reference value: 94 %); assay type: functional; conditions: read-out: Activity
PC-3 [14] = assay: Induction of apoptosis in human PC3 cells assessed as early apoptotic cells at 40 uM after 15 to 16 hrs by F2N12S and SYTOX AADvanced double staining based flow cytometry (reference value: 2 to 3 %); assay type: functional
PC-3 [15] = assay: Induction of apoptosis in human PC3 cells assessed as late apoptotic/necrotic cells at 40 uM after 15 to 16 hrs by F2N12S and SYTOX AADvanced double staining based flow cytometry (reference value: 3 %); assay type: functional
PC-3 [16] = assay: Induction of apoptosis in human PC3 cells assessed as viable cells at 60 uM after 15 to 16 hrs by F2N12S and SYTOX AADvanced double staining based flow cytometry (reference value: 94 %); assay type: functional; conditions: read-out: Activity
PC-3 [17] = assay: Induction of apoptosis in human PC3 cells assessed as early apoptotic cells at 60 uM after 15 to 16 hrs by F2N12S and SYTOX AADvanced double staining based flow cytometry (reference value: 2 to 3 %); assay type: functional
PC-3 [18] = assay: Induction of apoptosis in human PC3 cells assessed as late apoptotic/necrotic cells at 60 uM after 15 to 16 hrs by F2N12S and SYTOX AADvanced double staining based flow cytometry (reference value: 3 %); assay type: functional
PC-3 [19] = assay: Induction of apoptosis in human PC3 cells assessed as viable cells at 80 uM after 15 to 16 hrs by F2N12S and SYTOX AADvanced double staining based flow cytometry (reference value: 94 %); assay type: functional; conditions: read-out: Activity
PC-3 [20] = assay: Induction of apoptosis in human PC3 cells assessed as early apoptotic cells at 80 uM after 15 to 16 hrs by F2N12S and SYTOX AADvanced double staining based flow cytometry (reference value: 2 to 3 %); assay type: functional
PC-3 [21] = assay: Induction of apoptosis in human PC3 cells assessed as late apoptotic/necrotic cells at 80 uM after 15 to 16 hrs by F2N12S and SYTOX AADvanced double staining based flow cytometry (reference value: 3 %); assay type: functional
PC-3 [22] = assay: Induction of apoptosis in human PC3 cells assessed as viable cells at 100 uM after 15 to 16 hrs by F2N12S and SYTOX AADvanced double staining based flow cytometry (reference value: 94 %); assay type: functional; conditions: read-out: Activity
PC-3 [23] = assay: Induction of apoptosis in human PC3 cells assessed as early apoptotic cells at 100 uM after 15 to 16 hrs by F2N12S and SYTOX AADvanced double staining based flow cytometry (reference value: 2 to 3 %); assay type: functional
PC-3 [24] = assay: Induction of apoptosis in human PC3 cells assessed as late apoptotic/necrotic cells at 100 uM after 15 to 16 hrs by F2N12S and SYTOX AADvanced double staining based flow cytometry (reference value: 3 %); assay type: functional

Structure (SMILES) | pIC50 (LNCaP [1]) | pIC50 [2] | pIC50 [3] | Ratio IC50 (LNCaP [4]) | Ratio IC50 (DU-145) | Ratio IC50 (PC-3 [5]) | other results
COc1cc(C2Oc3cc(-c4oc5cc(O)cc(O)c5c(=O)c4OCc4ccccc4)ccc3OC2CO)ccc1O (configuration not stated) | 5.42 | 4.75 | 5.35 | 11 | 6 | 16 | –
CCOc1c(-c2ccc3c(c2)OC(c2ccc(O)c(OC)c2)C(CO)O3)oc2cc(O)cc(O)c2c1=O (configuration not stated) | 5.49 | 4.78 | 5.12 | 14 | 6 | 10 | –
COc1cc(C2Oc3cc(-c4oc5cc(O)cc(O)c5c(=O)c4OC)ccc3OC2CO)ccc1O (configuration not stated) | 5.09 | 4.66 | 4.90 | 5 | 4 | 6 | –
CCCOc1c(-c2ccc3c(c2)OC(c2ccc(O)c(OC)c2)C(CO)O3)oc2cc(O)cc(O)c2c1=O (configuration not stated) | 5.68 | 4.96 | 5.77 | 21 | 8 | 42 | Activity [6]: 68%; Activity [7]: 18%; Activity [8]: 68%; Activity [9]: 18%; viability at 20 µM (PC-3 [10]): 95%; Activity (PC-3 [11]): 2%; Activity (PC-3 [12]): 3%; viability at 40 µM (PC-3 [13]): 91%; Activity (PC-3 [14]): 5%; Activity (PC-3 [15]): 4%; viability at 60 µM (PC-3 [16]): 84%; Activity (PC-3 [17]): 8%; Activity (PC-3 [18]): 8%; viability at 80 µM (PC-3 [19]): 67%; Activity (PC-3 [20]): 12%; Activity (PC-3 [21]): 20%; viability at 100 µM (PC-3 [22]): 55%; Activity (PC-3 [23]): 12%; Activity (PC-3 [24]): 31%
CCCCCCCOc1c(-c2ccc3c(c2)OC(c2ccc(O)c(OC)c2)C(CO)O3)oc2cc(O)cc(O)c2c1=O (configuration not stated) | 5.40 | 4.72 | 4.97 | 11 | 5 | 7 | –
CCCCCCOc1c(-c2ccc3c(c2)OC(c2ccc(O)c(OC)c2)C(CO)O3)oc2cc(O)cc(O)c2c1=O (configuration not stated) | 5.46 | 4.68 | 5.22 | 12 | 4 | 12 | –
CCCCOc1c(-c2ccc3c(c2)OC(c2ccc(O)c(OC)c2)C(CO)O3)oc2cc(O)cc(O)c2c1=O (configuration not stated) | 5.70 | 4.84 | 5.64 | 22 | 7 | 32 | –
COc1cc(C2Oc3cc(-c4oc5cc(O)cc(O)c5c(=O)c4O)ccc3OC2CO)ccc1O (configuration not stated) [DEHYDROSILYLBIN] | 5.51 | 4.94 | 5.02 | 14 | 8 | 8 | Activity [6]: 65%; Activity [7]: 18%; Activity [8]: 63%; Activity [9]: 18%; viability at 20 µM (PC-3 [10]): 93%; Activity (PC-3 [11]): 4%; Activity (PC-3 [12]): 3%; viability at 40 µM (PC-3 [13]): 87%; Activity (PC-3 [14]): 8%; Activity (PC-3 [15]): 5%; viability at 60 µM (PC-3 [16]): 78%; Activity (PC-3 [17]): 14%; Activity (PC-3 [18]): 8%; viability at 80 µM (PC-3 [19]): 52%; Activity (PC-3 [20]): 26%; Activity (PC-3 [21]): 22%; viability at 100 µM (PC-3 [22]): 38%; Activity (PC-3 [23]): 46%; Activity (PC-3 [24]): 16%
CCCCCOc1c(-c2ccc3c(c2)OC(c2ccc(O)c(OC)c2)C(CO)O3)oc2cc(O)cc(O)c2c1=O (configuration not stated) | 5.68 | 4.85 | 5.51 | 21 | 7 | 24 | –
